High-throughput results: PubChem, several laboratories
PfG6PD inh: PfG6PD enzyme inhibitors, primary screen, biochemical, fluorescence intensity, uHTS | glucose-6-phosphate dehydrogenase-6-phosphogluconolactonase (Plasmodium falciparum 3D7) | inhibition, % at 20 µM | PfGluPho enzyme, NADPH resazurin-diaphorase fluorescence | actives 0.78% (n = 350,000) | AID 504690, 2011;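 active = inhibition reaching at least a set limit at 20 µM in the primary screen, cut at about 59% in these data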;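 also: 0% = DMSO wells with substrate and 100% = DMSO wells lacking glucose-6-phosphate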
EBNA-1 inh: EBNA-1 DNA-binding inhibitors, primary screen, biochemical, fluorescence polarization; actives 0.34% (n = 300,000); inhibition, % at 14.8 µM; AID 1950, 2009; in the data active = inhibition above about 28%
PfM18AAP inh: PfM18AAP inhibitors, malaria aminopeptidase, primary screen, biochemical, QFRET, recombinant enzyme; M18 aspartyl aminopeptidase (Plasmodium falciparum 3D7); H-Glu-NHMec fluorogenic cleavage; inhibition, % at 7.35 µM; actives 1.2% (n = 290,000);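 active = inhibition above the campaign mean inhibition over all tested compounds plus 3 SD, cut at about 28% in these data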;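 also: 0% = plate median of test compound wells and 100% = 2 mM ZnCl2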
UBC13 inh: UBC13 polyubiquitin chain formation inhibitors, primary screen, biochemical, TR-FRET, uHTS. actives 0.47% (n = 330,000). Ubiquitin-conjugating enzyme E2 N (Homo sapiens), P61088. inhibition, % at 20 µM; in the data active = inhibition above about 45%, passing the limit was not always enough
Apaf-1 inh: inhibitors of human Apaf-1 apoptosome, primary screen, biochemical, DEVD-Rh110 fluorescence, uHTS; inhibition, % at 20 µM; reconstituted apoptosome caspase-3 activity; actives 0.71% (n = 330,000); AID 489030, 2010; active = inhibition of at least 40% at 20 µM;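 also: plate controls were DMSO wells for no effect and DEVD-CHO caspase inhibitor wells for full effect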
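Medium: Hepes buffer, pH 7.5 / System: biochemical Apaf-1 apoptosome reconstitution / Measured by: Rh110 fluorescence, excitation 480 nm, emission 540 nm / Times: compound with Apaf-1, dATP, procaspase-3 30 min, then 50 min reaction, room temperature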
ZTA counter: counter-screen for EBNA-1 inhibitors: inhibitors of Epstein-Barr virus ZTA. ZTA-DNA binding, fluorescence polarization. inhibition, % at 11 µM. actives 0.15% (n = 320,000). AID 2234; in the data active = inhibition above about 33%
Casp3 UBC13 ctr: CASP3 inhibitor validation, counterassay for project on UBE2N polyubiquitination blockers, biochemical, one dose; actives 4% (n = 1,400); AID 488856, 2010; Recombinant caspase-3, Caspase-Glo 3/7 luminescence, 60 min; shares compounds with UBC13 inh; inhibition, % at 20 µM;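 active = mean inhibition across replicates above about 26%, limit read from the data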;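 also: plate controls were DMSO with caspase-3 for no effect and DMSO wells lacking enzyme for full effect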
UBC13 confirm: UBC13 polyubiquitination inhibitors, single-point retest, confirmation, biochemical, TR-FRET, single concentration; AID 488859, 2010; actives 68% (n = 1,400); inhibition, % at 10 µM; shares compounds with UBC13 inh; in the data active = inhibition above about 45%
Apaf-1 inh conf2: Apaf-1 inhibitors, single-dose retest, confirmation, biochemical, fluorescence, DEVD-Rh110, 20 µM | shares compounds with Apaf-1 inh | reconstituted apoptosome, caspase-3 DEVD-Rh110 fluorescence | inhibition, % at 20 µM | actives 25% (n = 1,800);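 active = mean inhibition of at least 40% at 20 µM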;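 also: plate controls were DMSO wells for no effect and DEVD-CHO caspase inhibitor control wells for full effect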
Rh110 interf inh: Rh110 fluorescence interference by putative Apaf-1 inhibitors, confirmation, artefact control for Apaf-1 inhibitor project, biochemical, 20 µM; shares compounds with Apaf-1 inh; quenched caspase reaction; activation (fluorescence interference), % at 20 µM; 1,800 tested, under 10 active;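 active = signal rise of 40% or more at 20 µM, treated as a fluorescence artifact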
Apaf1 inh interf: fluorescence interference of Apaf-1 inhibitor hits, dose response, artefact control for Apaf-1 inhibitor project | shares compounds with Apaf-1 inh | fluorescence interference counterscreen, Apaf-1 assay format | IC50, µM | 460 tested, under 10 active | AID 588538, 2011; call rule not given here
* hit, by the source's call; ? = inconclusive; · = not tested or not shown. Shown are actives, neighbours in structure and some others; about 2.9% of the full set was active somewhere.

SMILES | PfG6PD inh | EBNA-1 inh | PfM18AAP inh | UBC13 inh | Apaf-1 inh | ZTA counter | Casp3 UBC13 ctr | UBC13 confirm | Apaf-1 inh conf2 | Rh110 interf inh | others
CCN1/C(=C/c2ccc3cc(C)ccc3[n+]2CC)Sc2cc(C)ccc21 | -5 | · | 6 | · | · | · | · | · | · | ·
COc1cccc(CN(C)C(=O)CCN(c2ccccc2)S(=O)(=O)c2ccc(C)cc2)c1OC | 13 | -1 | · | 12 | 29 | -4 | · | · | · | ·
Cc1ccc(NS(=O)(=O)c2ccc3[nH]c(=O)[nH]c3c2)cc1 | -10 | 6 | -7 | -4 | -7 | 9 | · | · | · | ·
O=c1c2sccc2[nH]c(=S)n1-c1ccccc1 | -21 | 4 | 16 | 65* | -22 | -3 | 2 | ? | · | ·
Cc1ccc(C)c(SCC(=O)OC/C(O)=C(\C#N)c2nc3ccccc3[nH]2)c1 | -9 | · | -7 | · | · | · | · | · | · | ·
CCC[C@@H](CN1CCC[C@H]1CN1C(N)=NC[C@@H]1Cc1ccccc1)N1C[C@@H](Cc2ccccc2)N(CCc2ccc(Cl)c(Cl)c2)C1=N | 37 | · | · | 75* | 78* | · | 1 | 77* | 30 | -5
CCNC(=S)SCCOc1ccc(C)cc1 | -12 | 4 | -10 | 4 | -127 | -14 | · | · | · | ·
NC(=O)/C=C/C(=O)Nc1ccc(Cl)cc1 | -1 | -1 | -8 | -6 | -17 | -5 | · | · | · | ·
CC(C)(C)NC(=O)C(c1ccc(O)cc1)N(Cc1ccc2c(c1)OCO2)C(=O)CCl (stereo unspecified) | -1 | · | · | · | · | · | · | · | · | ·
C#CCOCCOCCOCCNc1nc(N2CCN(C(=O)[C@H](CCCCN)n3cc([C@@H](N)CC(C)C)nn3)CC2)nc(N2CCN(C(=O)[C@H](Cc3cc4ccccc4[nH]3)n3cc([C@@H](N)Cc4ccc(O)cc4)nn3)CC2)n1 | 44 | 3 | 14 | 103* | 6 | -6 | 2 | 116* | · | ·
COc1ccc(CC(=O)N(C)CC(=O)Nc2ccccc2Cl)cc1S(=O)(=O)N1CCOCC1 | -10 | · | · | 52* | 59* | -2 | 3 | 41 | 33 | -4
O=c1oc2ccccc2c(N2CCOCC2)c1[N+](=O)[O-] | -14 | 9 | 0 | 4 | -2 | 13 | · | · | · | ·
CC[C@H](C)Cc1cn([C@@H](CCCN=C(NC(=O)OC(C)(C)C)NC(=O)OC(C)(C)C)C(=O)NCCCCCCCCCCC(=O)N2CCN(C(=O)OC(C)(C)C)CC2)nn1 | 3 | 21 | · | 54* | 57* | -3 | -3 | 27 | 19 | 13
COc1ccc(/C=N/Nc2cc(C)nc3ccc(OC)cc23)c(OC)c1 | 14 | 7 | 7 | 102* | 43* | 19 | 4 | 122* | 0 | 7
CCC(C)(C)c1ccc(OCCCC[n+]2ccc(C)cc2)c(C(C)(C)CC)c1 | 10 | 2 | -8 | 69* | 48* | 0 | -2 | 99* | 29 | 20
CC(C)[C@H](CN1CCC[C@H]1CN1C(N)=NC[C@H]1C(C)C)N1C[C@@H](Cc2ccccc2)N(CCCC2CCCC2)C1=N | -4 | · | · | 70* | 63* | · | 1 | 69* | 6 | 0
Cc1c(/C=N/NC(N)=O)c2ccccn2c1C(=O)c1ccc(F)cc1 | 54 | -7 | 7 | -30 | -13 | -26 | · | · | · | ·
Cc1cc(C)c(S(=O)(=O)Nc2ccc(O)cc2)cc1C | 33 | -10 | -5 | -3 | 3 | -8 | · | · | · | ·
CC1(C)Cc2nc3sc(C(=O)NCCCO)c(N)c3cc2CS1 | 18 | 2 | 16 | -6 | 2 | -22 | · | · | · | ·
C[C@@H](CN1CCC[C@H]1CN1C(N)=NC[C@@H]1Cc1ccccc1)N1C[C@@H](Cc2ccccc2)N(CCc2ccc(Cl)c(Cl)c2)C1=N | 32 | · | · | 63* | 74* | · | -5 | 70* | 29 | 5
CC1CCN(S(=O)(=O)c2ccc3nc(N4CCN(c5ccccc5)CC4)ccc3c2)CC1 | 3 | 12 | -3 | 39 | 7 | -3 | · | · | · | ·
CC(C)[C@@H]1CN=C(N)N1C[C@@H]1CCCN1C[C@H](C)N1C[C@@H](Cc2ccccc2)N(CCc2ccc(Cl)c(Cl)c2)C1=N | 4 | · | · | 70* | 54* | · | -2 | 46* | 13 | -1
CCCC(=O)Nc1ccc(C(=O)NN=C(C2CC2)C2CC2)cc1 | 2 | 5 | -1 | 7 | 3 | 0 | · | · | · | ·
C[C@@H]1CC[C@H](O)/C=C/C(=O)O[C@H](C)CC[C@H](O)/C=C/C(=O)O1 | 16 | 2 | · | -1 | -9 | 7 | · | · | · | ·
CCOc1cc(C2Nc3ccccc3NC3=C2C(=O)CC(C)(C)C3)ccc1OC(C)=O (stereo unspecified) | -8 | -1 | 7 | -10 | -12 | -6 | · | · | · | ·
CC/C(=C(\c1ccc(O)cc1)c1ccc(OCCN(C)C)cc1)c1ccccc1 | 4 | 9 | 6 | 79* | 65* | 15 | -5 | 55* | 28 | 13
O=C(Nc1ccncc1)c1ccc(-c2ccccc2)cc1 | 7 | -3 | -8 | -9 | 3 | 13 | · | · | · | ·
CC/C(=C(\c1ccccc1)c1ccc(OCCN(C)C)cc1)c1ccccc1 | -6 | -10 | · | 78* | 72* | 10 | -1 | 65* | 25 | 8
CC[C@H](C)Cc1cn([C@@H](CCCCN)C(=O)NCCCCCCCCCCC(=O)N2CCNCC2)nn1 | -1 | 1 | · | 47* | 46* | 4 | 2 | 45* | 11 | 16
